Experimental data published in ChEMBL document CHEMBL3124806, “Imidazopyridine-fused [1,3]-diazepinones: synthesis and antiproliferative activity” (Eur J Med Chem, 2014).

Key:
Type in all cases: functional
[1] = Cytotoxicity against human UO31 cells assessed as cell growth at 10 uM after 48 hrs by SRB assay relative to untreated control; settings: UO-31, 48 h, read-out: Activity
How it was run: (§1)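 NCI-60 single-dose screen. Compounds were added to the cultures at 10 μM and incubated for 48 h. The end point was sulforhodamine B protein staining read spectrophotometrically. Growth is reported as percent of untreated control cells.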

MDA-MB-231 = assay: Cytotoxicity against human MDA-MB-231 cells assessed as cell growth at 10 uM after 48 hrs by SRB assay relative to untreated control; settings: MDA-MB-231, 48 h, read-out: Activity
How it was run: (§2)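 NCI-60 one-dose screen: each agent added at 10 µM, cultures incubated 48 h. Endpoint by sulforhodamine B protein-binding dye read spectrophotometrically; growth expressed as percent of untreated control cells.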

RXF 393 = assay: Cytotoxicity against human RXF393 cells assessed as cell growth at 10 uM after 48 hrs by SRB assay relative to untreated control; settings: RXF 393, 48 h, read-out: Activity; how it was run: as §2
KM12 = assay: Cytotoxicity against human KM12 cells assessed as cell growth at 10 uM after 48 hrs by SRB assay relative to untreated control; settings: KM12, 48 h, read-out: Activity
How it was run: (§3)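 NCI-60 panel screen at a single concentration of 10 μM with 48 h incubation. Cell density measured by sulforhodamine B protein-binding dye and read spectrophotometrically. Growth expressed as percent of untreated control cells.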

SR = assay: Cytotoxicity against human SR cells assessed as cell growth at 10 uM after 48 hrs by SRB assay relative to untreated control; settings: read-out: Activity; how it was run: as §1
HCT-116 = assay: Cytotoxicity against human HCT116 cells assessed as cell growth at 10 uM after 48 hrs by SRB assay relative to untreated control; settings: HCT-116, 48 h, read-out: Activity; how it was run: as §3
LOX IMVI = assay: Cytotoxicity against human LOXIMVI cells assessed as cell growth at 10 uM after 48 hrs by SRB assay relative to untreated control; settings: read-out: Activity; how it was run: as §3
MDA-MB-435 = assay: Cytotoxicity against human MDA-MB-435 cells assessed as cell growth at 10 uM after 48 hrs by SRB assay relative to untreated control; settings: MDA-MB-435, 48 h, read-out: Activity; how it was run: as §2
PC-3 = assay: Cytotoxicity against human PC3 cells assessed as cell growth at 10 uM after 48 hrs by SRB assay relative to untreated control; settings: PC-3, 48 h, read-out: Activity; how it was run: as §2
SF-268 = assay: Cytotoxicity against human SF268 cells assessed as cell growth at 10 uM after 48 hrs by SRB assay relative to untreated control; settings: SF-268, 48 h, read-out: Activity; how it was run: as §2
OVCAR-8 = assay: Cytotoxicity against human OVCAR8 cells assessed as cell growth at 10 uM after 48 hrs by SRB assay relative to untreated control; settings: OVCAR-8, 48 h, read-out: Activity; how it was run: as §2
COLO 205 = assay: Cytotoxicity against human COLO205 cells assessed as cell growth at 10 uM after 48 hrs by SRB assay relative to untreated control; settings: COLO 205, 48 h, read-out: Activity; how it was run: as §3
TK-10 = assay: Cytotoxicity against human TK10 cells assessed as cell growth at 10 uM after 48 hrs by SRB assay relative to untreated control; settings: TK-10, 48 h, read-out: Activity; how it was run: as §1
OVCAR-3 = assay: Cytotoxicity against human OVCAR3 cells assessed as cell growth at 10 uM after 48 hrs by SRB assay relative to untreated control; settings: OVCAR-3, 48 h, read-out: Activity; how it was run: as §2
HOP-92 = assay: Cytotoxicity against human HOP92 cells assessed as cell growth at 10 uM after 48 hrs by SRB assay relative to untreated control; settings: HOP-92, 48 h, read-out: Activity; how it was run: as §3
[2] = Cytotoxicity against human UACC257 cells assessed as cell growth at 10 uM after 48 hrs by SRB assay relative to untreated control; settings: UACC-257, 48 h, read-out: Activity; how it was run: as §1
SW-620 = assay: Cytotoxicity against human SW620 cells assessed as cell growth at 10 uM after 48 hrs by SRB assay relative to untreated control; settings: SW-620, 48 h, read-out: Activity; how it was run: as §1
IGROV-1 = assay: Cytotoxicity against human IGROV1 cells assessed as cell growth at 10 uM after 48 hrs by SRB assay relative to untreated control; settings: IGROV-1, 48 h, read-out: Activity; how it was run: as §3
RPMI-8226 = assay: Cytotoxicity against human RPMI8226 cells assessed as cell growth at 10 uM after 48 hrs by SRB assay relative to untreated control; settings: RPMI-8226, 48 h, read-out: Activity; how it was run: as §2
DU-145 = assay: Cytotoxicity against human DU145 cells assessed as cell growth at 10 uM after 48 hrs by SRB assay relative to untreated control; settings: DU-145, 48 h, read-out: Activity; how it was run: as §3
SF-295 = assay: Cytotoxicity against human SF295 cells assessed as cell growth at 10 uM after 48 hrs by SRB assay relative to untreated control; settings: SF-295, 48 h, read-out: Activity; how it was run: as §2
SNB-75 = assay: Cytotoxicity against human SNB75 cells assessed as cell growth at 10 uM after 48 hrs by SRB assay relative to untreated control; settings: SNB-75, 48 h, read-out: Activity; how it was run: as §1
SK-MEL-28 = assay: Cytotoxicity against human SK-MEL-28 cells assessed as cell growth at 10 uM after 48 hrs by SRB assay relative to untreated control; settings: SK-MEL-28, 48 h, read-out: Activity; how it was run: as §1
K562 = assay: Cytotoxicity against human K562 cells assessed as cell growth at 10 uM after 48 hrs by SRB assay relative to untreated control; settings: K562, 48 h, read-out: Activity; how it was run: as §3
CAKI-1 = assay: Cytotoxicity against human Caki1 cells assessed as cell growth at 10 uM after 48 hrs by SRB assay relative to untreated control; settings: CAKI-1, 48 h, read-out: Activity; how it was run: as §3
[3] = Cytotoxicity against human OVCAR4 cells assessed as cell growth at 10 uM after 48 hrs by SRB assay relative to untreated control; settings: OVCAR-4, 48 h, read-out: Activity; how it was run: as §2
NCI-H460 = assay: Cytotoxicity against human NCI-H460 cells assessed as cell growth at 10 uM after 48 hrs by SRB assay relative to untreated control; settings: NCI-H460, 48 h, read-out: Activity; how it was run: as §2
A498 = assay: Cytotoxicity against human A498 cells assessed as cell growth at 10 uM after 48 hrs by SRB assay relative to untreated control; settings: A498, 48 h, read-out: Activity; how it was run: as §3
HCC 2998 = assay: Cytotoxicity against human HCC2998 cells assessed as cell growth at 10 uM after 48 hrs by SRB assay relative to untreated control; settings: HCC 2998, 48 h, read-out: Activity; how it was run: as §3
HOP-62 = assay: Cytotoxicity against human HOP62 cells assessed as cell growth at 10 uM after 48 hrs by SRB assay relative to untreated control; settings: HOP-62, 48 h, read-out: Activity; how it was run: as §3
NCI-H226 = assay: Cytotoxicity against human NCI-H226 cells assessed as cell growth at 10 uM after 48 hrs by SRB assay relative to untreated control; settings: NCI-H226, 48 h, read-out: Activity; how it was run: as §2

Molecule `O=C1c2c(nc3ccccn23)N=C(c2ccccc2)N2CCC[C@@H]12` has a growth at 10 µM [1] of 88.7%, a growth at 10 µM (MDA-MB-231) of 94.6% and a growth at 10 µM (RXF 393) of 98.5%. For the same molecule, the growth at 10 µM (KM12) was 101%, the growth at 10 µM (SR) was 118% and the growth at 10 µM (HCT-116) was 97.8%. It also gave a growth at 10 µM (LOX IMVI) of 90.1%, a growth at 10 µM (MDA-MB-435) of 101% and a growth at 10 µM (PC-3) of 92.6%. For the same molecule, the growth at 10 µM (SF-268) was 97.8%, the growth at 10 µM (OVCAR-8) was 98.7% and the growth at 10 µM (COLO 205) was 99.3%. For the same molecule, the growth at 10 µM (TK-10) was 124%, the growth at 10 µM (OVCAR-3) was 105% and the growth at 10 µM (HOP-92) was 82.7%. It also gave a growth at 10 µM [2] of 94.5%, a growth at 10 µM (SW-620) of 102% and a growth at 10 µM (IGROV-1) of 114%. The growth at 10 µM (RPMI-8226) was 96.5%, the growth at 10 µM (DU-145) was 97% and the growth at 10 µM (SF-295) was 103%. The growth at 10 µM (SNB-75) was 88.3%, the growth at 10 µM (SK-MEL-28) was 108% and the growth at 10 µM (K562) was 124%. It also gave a growth at 10 µM (CAKI-1) of 95.4%, a growth at 10 µM [3] of 95.2% and a growth at 10 µM (NCI-H460) of 103%. For the same molecule, the growth at 10 µM (A498) was 89.3%, the growth at 10 µM (HCC 2998) was 94.7% and the growth at 10 µM (HOP-62) was 99.9%. For the same molecule, the growth at 10 µM (NCI-H226) was 94.9%.
